Sampled rows, rich in hits. Any-hit rate of the full collection: about 3.9%.
HIF activator: HIF pathway transcriptional activation; U2OS HRE-luciferase reporter, luminescence; normalized: DMSO 0%, desferrioxamine 100%; activation, % at 7.5 µM (by protocol); 300,000 compounds, 0.32% hits; AID 1910;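 active = mean activation of at least 10% of the iron chelator positive control signal, with at least half of replicates also reaching 10%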
ABCB6 inh MLPCN: blocks the human ABCB6 transporter; Q9NP58; K562-ABCB6 porphyrin accumulation, flow cytometry, 1 h; hits give low values; fluorescence ratio to DMSO, % at 10 µM; 360,000 compounds, 0.19% hits;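 active = fluorescence ratio to DMSO below 75%, the collection mean minus 3 SD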;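 note: signal is porphyrin accumulated inside mitochondria; 100% equals median channel fluorescence of DMSO control wells; lower ratio means ABCB6 inhibition with less porphyrin fluorescence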
AHR act: activates the human aryl hydrocarbon receptor. activation, % at 5 µM. AHR-responsive luciferase reporter cells, luminescence. 320,000 compounds, 2.5% hits. AID 2796; in the data active = activation above about 47%;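 note: 0% = vehicle wells and 100% = reference agonist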
FXN GAA850 act: activators of GAA850 frataxin (FXN) promoter; 360,000 compounds, 0.56% hits; activation, % at 6 µM; HEK293 lucGAA850 FXN promoter luciferase reporter, 24 h; percent of 10 µM SAHA response;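 active = activation above the average of all compounds screened plus 3 SD, cutoff fixed separately per campaign, cut at about 7.5% in these data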;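 note: 0% = DMSO wells and 100% = 10 µM SAHA wells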
SR-BI DiI-HDL act: SR-BI HDL lipid transfer activation. AID 504775. 320,000 compounds, 0.096% hits. activation, % at 12.5 µM. CHO ldlA[mSR-BI] cells, DiI-HDL uptake fluorescence, 3 h; 100 = double the neutral-control signal;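 active = mean replicate activation of at least 60% and every replicate at or above 60%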;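 note: 0% = median plate neutral-control signal and 100% = twice that signal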
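Test system: SR-BI-overexpressing, LDLR-lacking CHO cells; Also added: labelled HDL, 10 µg/mL; Measured by: bottom-read cell fluorescence after medium removal, ex 550/em 595 nm; Timing: 3 h uptake period with compound, 37 °C; Buffer or medium: F12, 0.5% BSA, 25 mM HEPES; Doses: single compound concentration, delivered by pin transfer.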
SR-BI DiI inh: blocks mouse SR-BI lipid uptake from DiI-HDL; ldlA[mSR-BI] CHO cells, DiI-HDL uptake fluorescence, 3 h; inhibition, % at 12.5 µM; 320,000 compounds, 0.96% hits;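 active = mean replicate inhibition of at least 70% and a set share of replicates each scoring 70 or more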;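 note: 0% = median of neutral control wells and 100% = median of positive control wells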
Target sequence (Q61009 whole entry, looked up): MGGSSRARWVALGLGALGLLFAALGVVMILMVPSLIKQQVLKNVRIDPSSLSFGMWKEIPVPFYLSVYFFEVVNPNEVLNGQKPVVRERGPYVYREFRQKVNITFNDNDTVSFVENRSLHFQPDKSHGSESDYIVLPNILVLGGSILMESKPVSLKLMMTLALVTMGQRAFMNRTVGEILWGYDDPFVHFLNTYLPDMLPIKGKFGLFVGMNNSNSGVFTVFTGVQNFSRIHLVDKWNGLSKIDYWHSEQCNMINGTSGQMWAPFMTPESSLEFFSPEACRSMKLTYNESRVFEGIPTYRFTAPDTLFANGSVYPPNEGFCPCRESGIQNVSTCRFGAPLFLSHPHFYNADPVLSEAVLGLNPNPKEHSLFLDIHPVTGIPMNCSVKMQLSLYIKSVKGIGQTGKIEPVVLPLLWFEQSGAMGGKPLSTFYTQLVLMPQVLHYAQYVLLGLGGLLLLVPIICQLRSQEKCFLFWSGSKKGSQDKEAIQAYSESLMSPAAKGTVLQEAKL
Starred values were filed as active, the others as inactive.

What do the screens show for `CC(NC(=O)CSc1nnc(-c2cccc(S(=O)(=O)N3CCCCC3)c2)o1)C12CC3CC(CC(C3)C1)C2` (centres undefined)?
HIF activator: 0; ABCB6 inh MLPCN: 99; AHR act: 1; FXN GAA850 act: 2; SR-BI DiI-HDL act: 29; SR-BI DiI inh: -29

What do the screens show for `Cn1c(=O)cc(OCC(=O)N2CCCc3ccccc32)c2ccccc21`?
HIF activator: 0; ABCB6 inh MLPCN: 84; AHR act: 50*; FXN GAA850 act: -4; SR-BI DiI-HDL act: -2; SR-BI DiI inh: 2

How did COc1cccc(OC)c1C(=O)N1CCN(Cc2ccccc2C)CC1 do in these assays?
HIF activator: 0; ABCB6 inh MLPCN: 98; AHR act: -1; FXN GAA850 act: -3; SR-BI DiI-HDL act: 67*; SR-BI DiI inh: -67

Results for CCNC(=O)c1cccc(NC(=O)CN2C(=O)NC3(CCCCC3)C2=O)c1 ?
ABCB6 inh MLPCN: 100; FXN GAA850 act: 1; SR-BI DiI-HDL act: -12; SR-BI DiI inh: 12

Results for CC(C)c1nc(SCC(=O)NCC2CCCO2)c2c(=O)n(C)c(=O)n(C)c2n1 (centres undefined) ?
HIF activator: 0; ABCB6 inh MLPCN: 100; AHR act: -1; FXN GAA850 act: -1; SR-BI DiI-HDL act: 9; SR-BI DiI inh: -9

How did O=C1NC(=O)/C(=C\c2ccsc2)N1 do in these assays?
HIF activator: 0; ABCB6 inh MLPCN: 101; AHR act: 1; FXN GAA850 act: 2; SR-BI DiI-HDL act: 20; SR-BI DiI inh: -20

What do the screens show for `Oc1ccccc1OCc1nc2ccccc2s1`?
HIF activator: 2; ABCB6 inh MLPCN: 102; AHR act: -8; FXN GAA850 act: 3; SR-BI DiI-HDL act: -2; SR-BI DiI inh: 2

Results for O=c1c2c(nc3c(-c4ccc(Cl)cc4)c[nH]n13)CCCC2 ?
HIF activator: 0; ABCB6 inh MLPCN: 92; AHR act: 67*; FXN GAA850 act: -6; SR-BI DiI-HDL act: -27; SR-BI DiI inh: 27

Results for O=c1oc2cc(OCc3ccc(F)cc3F)ccc2cc1-c1ccc2ccccc2n1 ?
HIF activator: 0; AHR act: 97*

What do the screens show for `Cc1sc2ncnc(N[C@@H](Cc3c[nH]c4ccccc34)C(=O)O)c2c1C`?
HIF activator: 0; ABCB6 inh MLPCN: 97; AHR act: 48*; FXN GAA850 act: 1; SR-BI DiI-HDL act: 14; SR-BI DiI inh: -14

Results for Cc1cccc2c(N=O)c(O)n(CCc3ccccc3)c12 ?
HIF activator: 0; ABCB6 inh MLPCN: 98; AHR act: 67*; FXN GAA850 act: 2; SR-BI DiI-HDL act: -5; SR-BI DiI inh: 5

How did Cc1nc2sccn2c1-c1nc(-c2cc3ccccc3o2)cs1 do in these assays?
HIF activator: 2; ABCB6 inh MLPCN: 88; AHR act: 54*; FXN GAA850 act: 2; SR-BI DiI-HDL act: -34; SR-BI DiI inh: 34

Results for O=C(COc1ccc2ccccc2c1)Nc1ccncc1 ?
HIF activator: -1; ABCB6 inh MLPCN: 91; AHR act: 7; FXN GAA850 act: 0; SR-BI DiI-HDL act: 9; SR-BI DiI inh: -9

How did CC(C)c1ccc(-c2nc(N3CCCC3)nc3n[nH]c(N)c23)cc1 do in these assays?
HIF activator: 1; ABCB6 inh MLPCN: 88; AHR act: 4; FXN GAA850 act: 6; SR-BI DiI-HDL act: -13; SR-BI DiI inh: 13

Results for O=C(COC(=O)Cc1c(Cl)cccc1Cl)Nc1ccc(OC(F)(F)F)cc1 ?
HIF activator: 0; ABCB6 inh MLPCN: 103; AHR act: 67*; FXN GAA850 act: 2

What do the screens show for `CCc1c(C)nc2nc(SCc3ccccc3Cl)[nH]n2c1=O`?
HIF activator: -2; ABCB6 inh MLPCN: 61*; AHR act: 16; FXN GAA850 act: 2; SR-BI DiI-HDL act: 21; SR-BI DiI inh: -21

Results for O=C(NC1CC1)c1sc2cc(Cl)ccc2c1Cl ?
HIF activator: 2; ABCB6 inh MLPCN: 100; AHR act: -5; FXN GAA850 act: 1; SR-BI DiI-HDL act: 1; SR-BI DiI inh: -1

Compound activity as filed in PubChem BioAssay.
